Results on 167 variants are retold here after the RNAGym collection of RNA variant scans (doi:10.1126/science.aae0568).

Fewer inactive variants are shown than the library holds. Bounds are passed on as bounds.

Sequences and labels used below:
B1: tRNA (parent)
chain: GUUCCGUUGGCGUAAUGGUAACGCGUCUCCCUCCUAAGGAGAAGACUGCGGGUUCGAGUCCCGUACGGAACG

The variants in the data set derive from B1. As to the kind of experiment: yeast fitness relative to wild type (ratio to wild type); higher = fitter; tRNA-Arg(CCU), competitive growth, 37 C, YPD. In outline: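 Gene amplicons from the start population and from each of six end populations were read by 100-nucleotide paired-end sequencing. Those end populations came from pooled Saccharomyces cerevisiae strains carrying tRNA-Arg(CCU) gene variants at the native locus, competed in YPD at 37°C for 24 hours. Fitness relative to wild type was worked out from changes in genotype frequencies. Genotypes needed ≥ 100 starting reads, and estimates < 0.5 were set to 0.5.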
U7C C11G C24A U47A U64C G67U: the yeast fitness is at most 0.5. As for C5U U16A C33U C49A, the figure is at most 0.5. As for U3A U8A C27G, the figure is at most 0.5; as for C22G G25A U53C, at most 0.5.

For the variant U28G A36G A65U, the yeast fitness is at most 0.5. Under A14C C46U G67C stands 0.589; under C30G C33U A45U, 0.57; under A15U U59C C62A, at most 0.5. Take C33A C55G: the yeast fitness was 0.564. Under U28A G44A G68A stands 0.544; under C31U G48C C66U, 0.741.

For the variant C27U U35G A57C A65C A70U, the yeast fitness is at most 0.5. Under C46U G50A G56C C62A C66U stands 0.582; under C11A G23A U32C U47C, at most 0.5. As for C22G A37U A43U, the figure is 0.502. With U7G C55G G68C, the yeast fitness was determined as 0.6. Regarding U2G G9A A36G A57G C60U, the yeast fitness was found to be 0.672.

Regarding A14G C29G A37G C66G, the yeast fitness is at most 0.5. Under U26C U35G stands 0.615; under U47C C49G, 0.909. Under U13A G68U stands 0.824. Under C11A G17C A21U stands at most 0.5. In the case of A14C G25A C29G C46G C61A, the yeast fitness is 0.569.

In the case of C31U C60U C61G, the yeast fitness was at most 0.5. As to U3A C46A G67U, the yeast fitness came out at 0.603. Under U3A G6C C31A U47G C62A stands at most 0.5; under C27G A57U C62U, 0.62. As for C4U C11U C30G, the figure is at most 0.5; as for G6A G51A, 0.83. For A21U A40U A45U, the yeast fitness amounted to 0.625. Under C5U U19C C24G C61A A70G stands at most 0.5; under U8A G10A A43C, 0.646; under A15G A37G G38A A45U, 0.507. As for C4A U8A C24U, the figure is at most 0.5; as for A37C A57C, 0.543. Under A14G A21U C30A A36U C60U A69C stands at most 0.5.

Turning to U26A C34G C49A U53C A69U, the yeast fitness was at most 0.5. Under C31A A57G stands 0.777; under C5U C46G A65G, 0.661; under A15G C29U C34A A42U, at most 0.5. Under U3C G10A C46U U47A U54C stands at most 0.5; under C4A C5A C22A U28G C33G A57G C62A, at most 0.5. Under C11A U13C C49U U54C C61G C66U stands 0.64.

For G10C A14U G51A C62U, the yeast fitness was at most 0.5. Under C29U C33U A42C stands 0.774. Under A36C C46G stands 0.543; under A15C A21U G23A, at most 0.5. Under C31U C33U A37G A57C stands at most 0.5; under U8C G12A C31G A40C A45C G48C, at most 0.5. On to G6C U7C C34G C55U, for which the yeast fitness was at most 0.5.

In the case of C4A C5U C24G A45U C66U, the yeast fitness is at most 0.5. As for U19C A20U A42C A65C A69U, the figure is at most 0.5; as for C11A G67U, 0.584; as for C5A U26C G41C A43U A57G, at most 0.5. As for G6A A45C C46G G51C, the figure is at most 0.5; as for A15G G44A G50C C60U A70G, at most 0.5; as for C4G U13C, 0.886.

Regarding C33A A36U G63A, the yeast fitness is at most 0.5. With A15G A20U G39A A69C, the yeast fitness is at most 0.5. As for A20C A21U A42U, the figure is at most 0.5. As for C55G U59C C60U G67U, the yeast fitness came to 0.548. For the variant C46U C61A G67A, the yeast fitness was 0.568. For the variant G23A C66A, the yeast fitness was 0.535. As for G58A C61A C62G, the figure is 0.711; as for C22A C33U, 0.604; as for C5U A15U G17A C46G G63C C66A, at most 0.5. As for C24U A43C A70U, the figure is 0.59; as for G25C A42U A43G U53C A65G, at most 0.5.

Consider C4U U8C A69U, for which the yeast fitness came out at 0.875.

Regarding U7A C34G, the yeast fitness was determined as 0.543. Under U32C G67C stands 0.9. Under A20G C31U A36C C61U A65C stands at most 0.5; under C5U A57U C61U, 0.59; under G25A A40C C46U, 0.978. As for U3C G10C C55G, the figure is at most 0.5. Consider C11G C27A A36G G38A A65C, for which the yeast fitness was at most 0.5. For U2C C11A C22G G41A A43C G51C C66U G67U, the yeast fitness worked out at 0.584. Turning to G12A C46A, the yeast fitness was 1.05. As for C27G A36U G39C, the figure is 0.526; as for A14C A20G A36G C55U G68C, at most 0.5. Under G41A A45U G58U C60A stands 0.583.

Take U47G C62U: the yeast fitness is 0.633. Under G10C C49A C55A C62U C66U stands at most 0.5. As for C11A A43U C62G A70U, the figure is at most 0.5.

For G9C A36U C60G G63C, the yeast fitness was at most 0.5.

For G41C C61G A65C, the yeast fitness is at most 0.5.

For C4G C34G G56A U59A, the yeast fitness is at most 0.5.

For U13A C22G U59G A65U, the yeast fitness was at most 0.5. As for C11G C31A C55U, the figure is at most 0.5; as for U19C A43U C62A, 0.628; as for G12A C22A C24A, at most 0.5.

Consider U7C U32A, for which the yeast fitness amounted to 0.761. As for C5U C22A C29U G51C, the figure is at most 0.5. As for U16C U26A G67C, the figure is 0.657; as for C4U A45C C61U, 0.738; as for C11G A14G G23A C46A G68U, at most 0.5. Under C22G C30G A70U stands 0.601; under C27A A45G G48C, at most 0.5.

With U7A C31U A40U G67C, the yeast fitness is at most 0.5. As for C4A G17C A20C A21U C27U C33G G63A G67A, the figure is at most 0.5; as for G38A U47A C55G, 0.658.

For the variant C4U G44C A57U, the yeast fitness amounted to 0.595.

For U2A C5U C29G A37U A65G, the yeast fitness was at most 0.5. As to C5G C11A A14G G25C C29G C66U, the yeast fitness is at most 0.5. As for A42C G50A U64A, the figure is at most 0.5.

Turning to G10A U19C G48A C49G, the yeast fitness came out at 0.56. C33A A37C: the yeast fitness was at most 0.5. In the case of A14G U19A C55U, the yeast fitness was at most 0.5. As for U3G A14G C30U G48C G68C, the figure is at most 0.5; as for C5U C11U, 0.889. As to C27A A36G C61G C66U A69U, the yeast fitness was at most 0.5. Under C34G A42G A43U stands 0.635; under A15G C24G U26A G52A, 0.589; under C11G C29G U32G G38A U53C, at most 0.5. Under C4A C61G stands 0.71. As for U32G G67C, the figure is 0.59; as for G12C U32G C49G C55A, at most 0.5; as for G6C A45C G56A, 0.568.

For the variant U13C A20G C49A U59C C62U A65U A70C, the yeast fitness is 0.53.

Turning to U13G U54C G56A, the yeast fitness stood at 0.563. Under U26C G56C stands 0.697; under C33G G52A G56U, at most 0.5; under A20G G23A, 0.89.

Take A14U C24G G41A G44A U53A A57G C66U: the yeast fitness came out at 0.529. As for C27G G38C, the figure is 0.5. As for G10A C55U, the yeast fitness came to 0.559. As for A20C U28C C34A, the figure is 0.791; as for U26A C34G G56A, 0.565; as for C4G C11A U19C G23C U47C A70U, at most 0.5.

Turning to U13C A21C G50A, the yeast fitness was 0.509. As to C5G G25C C46G U64G, the yeast fitness is at most 0.5. C4A C33A G39A G51C: the yeast fitness was 0.657.

On to A20G C27U C66U, for which the yeast fitness turned out to be 0.689. Under U3A U7C A15U G23C C27U G52A stands at most 0.5; under U13A C49A, 0.654. As to C5G U7A C11U C31A A45C, the yeast fitness is at most 0.5. On to C22G G38A U47C, for which the yeast fitness is at most 0.5. As for C5U U13C, the figure is 0.911; as for C33U G44C C60U A69G, at most 0.5. Under U8C G12A A45U G48A stands at most 0.5; under U2A U26C C33G A42C C49G G58C C62G, at most 0.5. As for U19G C60U C61G G67A, the figure is at most 0.5; as for G12C C31G A65C, at most 0.5. For the variant U7C A14C A65C, the yeast fitness was 0.533.

On to U47C G50C, for which the yeast fitness worked out at 0.633. As for C34U G68C, the figure is 0.773; as for C29A A65G, 0.667; as for U13A C29G A43G G67A, at most 0.5. In the case of G17C C31G A45C U54C C55A, the yeast fitness was at most 0.5. Turning to G6C G41A C62U, the yeast fitness was at most 0.5. As for C4U G9A A15U A20C C27A C61G A65C, the figure is at most 0.5; as for G48C G67A, 0.873; as for C5A C22G C49G, 0.563.

As to U2C C5U U54C, the yeast fitness was at most 0.5. Under C5U G25C A42U A69U stands at most 0.5. As for G12A G51C, the figure is 0.662; as for U16C A45G, 0.919; as for A15G A57U C60G G68C, at most 0.5.

On to C11A A40G C66U, for which the yeast fitness is at most 0.5. Consider G10A C27G U35A A45U G67A, for which the yeast fitness is at most 0.5. As to C29U C33U A40G U47A, the yeast fitness was at most 0.5.

Consider U8A C30U A57C, for which the yeast fitness is at most 0.5. As to A42G U59C C61U, the yeast fitness is 0.502. As for C29U A57C, the figure is 0.611. For the variant U47C G67C, the yeast fitness was 0.886. Under C11G C46U stands 0.752. Under C49G U64C stands 0.972.
